This sample holds only a part of the variants without activity.
B1: tRNA (parent)
chain: GUUCCGUUGGCGUAAUGGUAACGCGUCUCCCUCCUAAGGAGAAGACUGCGGGUUCGAGUCCCGUACGGAACG

Variants of: B1
Assay: yeast fitness relative to wild type (ratio to wild type); higher = fitter; tRNA-Arg(CCU), competitive growth, 37 C, YPD
Summary of the method: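 Genotype frequency changes were the basis for Darwinian fitness relative to wild type. The frequencies came from 100-nucleotide paired-end sequencing of gene amplicons from the start population and each end population of pooled yeast strains with tRNA-Arg(CCU) gene variants at the native locus. Competition ran in YPD at 37°C for 24 hours in six replicates, genotypes needed ≥ 100 starting reads, and estimates < 0.5 were set to 0.5.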
GUUCUGUUGGCGUAAUGGUAACGUGUCUCCCUCCUAAGGGGAAGACUGCGGGUUCGAGUCCCGUACGGAACG showed a yeast fitness of 0.637. Variant GUUCUGUUGGCGUAAUGGUAACGUGUCUCCCUCCUAAGGCGAAGACUGCGGGUUCGAGUCCCGUACGGAACG has a yeast fitness of 0.634. For GUUCUGUUGGCGUAAUGGUAACGCGUCUCCCUUCUAAGGAGAAGACUGCGGGUUCGAGUCCCGUGCGGAACG, the yeast fitness was 0.63. In the case of GUUCUGUUGGCGUAAUGGUAAUGCGUCUCGCUCCUAAGGAGAAGACUGCGGGUUUGAGUCCCGUACGGAACG, the yeast fitness is reported as no more than 0.5. Variant GUUCUGUUGGCGUAAUGGUAAGGCGUCUACCUCCUAAGGAGAAGACUGCGGGUUCGAGUCCCGUACGGAACG has a yeast fitness of 0.585. GUUCUGUUGGCGUAAUGGUAACGCGUCUCCAUCUUAAGGAGAGGACUGCGGGUUCGAGUCCCGUACGGAACG showed a yeast fitness of 0.77. Variant GUUCUGUUGGCGUAAUGGUAACGCGUCUCCUUCCUAAGGAGAAGACUGCGGGUUCGAGUCGCGUACGGAACG has a yeast fitness of 0.549. Work on GUUCUGUUGGCGUAAUGGUAACGGGUCUCCCUCCUAAGGAGACGUCUGCGGAUUCGAGUCCCGUACGGAACG yielded a yeast fitness of no more than 0.5. For GUUCUGUUGGCGUAAUGGUAACGCGUCUCGCUCCUAAGGAGAAGACUGCGGGUUCGAGUCACGUACGGAACG, the yeast fitness was no more than 0.5. GUUCUGUUGGCGUAAUGGUAACGCGUCUCGCUCCUUAGGAGAAGACUGCGAAUUCGAGUCCCGUACGGAACG gave a yeast fitness of 0.524. GUUCUGUUGGCGUAAUGGUAACGCGUAUCCCUCCUAAGGAGUAGACUGGGGGUUCGAGUCCCGUACGGAACG gave a yeast fitness of 0.763. Variant GUUCUGUUGGCGUAAUGGUAACGCGUCUCCCUUCUAAGGAGAAGGCUGCGGGUUCGAGUCUCGUACGGAACG has a yeast fitness of no more than 0.5. Work on GUUCUGUUGGCGUAAUGGUAAUGCGUCUCCCUUCUAAGGAGAAGACUGUGGGUUCGAGUCCGGUACGGAACG yielded a yeast fitness of no more than 0.5. GUUCUGUUGGCGUAAUGGUAACGCGUCUCCUUCCUAAGGAGAAGACUGCAGGUUGGAGUCCCGUACGGAACG gave a yeast fitness of 0.57. For GUUCUGUUGGCGUAAUGGUAACGCGUCUCCAUCCUAAGGAGAAGCCUGCGGGUUCGAGUCCCGUACGGAACG, the yeast fitness was 0.681. GUUCUGUUGGCGUAAUGGUAAUGCGUCUCCCUCCUAAGGAGAAGACUGCGGACUCGAGGCGUGUACGGAACG gave a yeast fitness of no more than 0.5. In the case of GUUCUGUUGGCGUAAUGGUAACGCGUCUGCCUCCUAAGGAGAAGACUGCGGGUUCGAGUCCCGUACGGAACG, the yeast fitness is reported as 0.64. Variant GUUCUGUUGGCGUAAUGGUAACGCGUCUCCCUCAUAAGGAGAAGACUGCGGGUUCGAGUCCCGUACGGAACG has a yeast fitness of 0.631. For GUUCUGUUGGCGUAAUGGUAACGCGUUUCCCUCCUAAGGAGAAGACUGCGGGUUCGAAUGCCGUACGGAACG, the yeast fitness was no more than 0.5. With GUUCUGUUGGCGUAAUGGUAACGCGUCUCCCUCGUAAGGAGAAGACUGCGGGUUCGAGUCCCGAACGGAACG the yeast fitness was no more than 0.5. For GUUCUGUUGGCGUAAUGGUAACGCGUCUCCCUCGUAAGGAGAAGACUGCGGGUUCGAGUCUCGUAUGGAACG, the yeast fitness was no more than 0.5. With GUUCUGUUGGCGUAAUGGUAACGCGUCUCGCUCCUAAGGAGAAGACUGCGGGUUGGAGUCCCGUACGGAACG the yeast fitness was no more than 0.5. In the case of GUUCUGUUGGCGUAAUGGUAACGCGUCUCCCUCCUAAGGAGAAGAAUGCGGGUUGGAGUCCCGUAUGGUACG, the yeast fitness is reported as no more than 0.5. With GUUCUGUUGGCGUAAUGGUAACGCGUCUCACUCCUAAGGAGAAGACUGCGGGUUCGAGUCCCGUACGGAACG the yeast fitness was 0.889. Variant GUUCUGUUGGCGUAAUGGUAACGCGUCUCCGUUCUAAGGAGAAGACUGCGGGUUCGAGUCCCGUACGGAACG has a yeast fitness of 0.522. With GUUCUGUUGGCGUAAUGGUAACGUGUCUCCCUCCUGAGGAGAAGAACGCGGGUUAGAGUCCCGUACAGAACG the yeast fitness was no more than 0.5. With GUUCUGUUGGCGUAAUGGUAAUGCGUCUCCCUCAUAAGGAGUACACUGCGGGUUCGAGUCACGUACGGAACG the yeast fitness was no more than 0.5. GUUCUGUUGGCGUAAUGGUAACGAGUCUCCCCCCUAAGGAGAAGACUGCGGGUUCGAGUCCCGUACGGAACG gave a yeast fitness of 0.565. Work on GUUCUGUUGGCGUAAUGGUAACGCGUCUCCCUCAUAAGGAGAAGACUGCGGGUUCGGGUCCCGUACGGAACG yielded a yeast fitness of no more than 0.5. In the case of GUUCUGUUGGCGUAAUGGUAACGCGUCUCCCUGCUAAGGAGAAGACUGCGGGUUCGAGUCCCGUACGGAACG, the yeast fitness is reported as 0.777. GUUCUGUUGGCGUAAUGGUAACGCGUCUCCCUACUAAGGAGAAGACUGCGGGUUCGAGUCCCGUACGGAACG gave a yeast fitness of 0.737. GUUCUGUUGGCGUAAUGGUAACGCGUGUCCCUCCUAAGGAGAAGAUUGCGGGUUCGAGUCCCGUACGGAACG gave a yeast fitness of 0.753. For GUUCUGUUGGCGUAAUGGUAACGCGUCUCCCUCCUAAGGAGAAGAUUGCCGGUUCGAGUCUCGUACGGAACG, the yeast fitness was no more than 0.5. Work on GUUCUGUUGGCGUAAUGGUAACGUGUCUCCCUCCUAAGGAGAACACUGCGGGUUCGAGUCCCGUACGGAACG yielded a yeast fitness of 0.528. In the case of GUUCUGUUGGCGUAAUGGUAACGCGUCUCCGUCCUAAGGAGAAGACUGUGGGUUCGAGUCGCGUACGGAACG, the yeast fitness is reported as no more than 0.5. GUUCUGUUGGCGUAAUGGUAACGCGUCUCCCUACUCCGGAGAGGACUGCGGGUUCGAGUCCCGUACGGAUCG showed a yeast fitness of no more than 0.5. GUUCUGUUGGCGUAAUGGUAACGCGUAUCCCUCCUAAGGAGAAGACUGCGGGUUCGAGUCUCGUACGGAACG showed a yeast fitness of 0.589. In the case of GUUCUGUUGGCGUAAUGGUAACGUGUCUCCCUCCUAAGGACAAGACUGCGGGUUCGAGUCCCGUACGGACCG, the yeast fitness is reported as no more than 0.5.

Source: the RNAGym collection of RNA variant scans (doi:10.1126/science.aae0568)
